From ChEMBL document CHEMBL1795205, “The new 5- or 6-azapyrimidine and cyanuric acid derivatives of l-ascorbic acid bearing the free C-5 hydroxy or C-4 amino group at the ethylenic spacer: CD-spectral absolute configuration determination and biological activity evaluations” (Eur J Med Chem, 2011)

Assays:
[1] = test system: HeLa; test: Induction of cell cycle arrest in human HeLa cells assessed as accumulation at G1 phase at 5 uM after 24 hrs by flow cytometry relative to control; format: functional
Summary of the method: (§1)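 Cells were seeded at 3×10⁵ per well in 6-well plates and treated after overnight incubation for 24 and 48 h. They were trypsinized, washed three times in PBS, fixed in cold ethanol and stored at −20 °C. Pellets were washed twice in PBS and treated with RNase A at 37 °C for 15 min, then stained with PI for 30 min in the dark. DNA content was measured by flow cytometry.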

[2] = test system: HeLa; test: Induction of cell cycle arrest in human HeLa cells assessed as accumulation at G2/M phase at 5 uM after 24 hrs by flow cytometry relative to control; format: functional; summary of the method: as §1
[3] = test system: HeLa; test: Induction of cell cycle arrest in human HeLa cells assessed as accumulation at S phase at 5 uM after 24 hrs by flow cytometry relative to control; format: functional; summary of the method: as §1
[4] = test system: HeLa; test: Induction of cell cycle arrest in human HeLa cells assessed as accumulation at subG1 phase at 5 uM after 24 hrs by flow cytometry relative to control; format: functional; summary of the method: as §1
[5] = test system: HeLa; test: Induction of cell cycle arrest in human HeLa cells assessed as accumulation at G1 phase at 5 uM after 48 hrs by flow cytometry relative to control; format: functional; summary of the method: as §1
[6] = test system: HeLa; test: Induction of cell cycle arrest in human HeLa cells assessed as accumulation at G2/M phase at 5 uM after 48 hrs by flow cytometry relative to control; format: functional; summary of the method: as §1
[7] = test system: HeLa; test: Induction of cell cycle arrest in human HeLa cells assessed as accumulation at S phase at 5 uM after 48 hrs by flow cytometry relative to control; format: functional; summary of the method: as §1
[8] = test system: HeLa; test: Induction of cell cycle arrest in human HeLa cells assessed as accumulation at subG1 phase at 5 uM after 48 hrs by flow cytometry relative to control; format: functional; summary of the method: as §1
[9] = test system: HeLa; test: Cytostatic activity against human HeLa cells assessed as inhibition of cell proliferation after 72 hrs by MTT assay; format: functional, cell-based
Summary of the method: (§2)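 Monolayer cells grown in DMEM with 10% FBS were seeded on day 0 at 3000–6000 cells/well, set by each line's doubling time. Agents were added the next step in five 10-fold dilutions (0.01–100) for 72 h, with DMSO ≤0.1% and a solvent control. MTT absorbance was converted to percentage growth versus untreated wells on the same plate. Where all PGs exceeded 50, the top concentration was reported as ">". ANOVA/Tukey, p<0.05.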

[10] = test system: MCF7; test: Cytostatic activity against human MCF7 cells assessed as inhibition of cell proliferation after 72 hrs by MTT assay; format: functional, cell-based; details: MCF7, 72 h; summary of the method: as §2
[11] = test system: HepG2; test: Cytostatic activity against human HepG2 cells assessed as inhibition of cell proliferation after 72 hrs by MTT assay; format: functional, cell-based; details: HepG2, 72 h; summary of the method: as §2
[12] = test system: SW-620; test: Cytostatic activity against human SW620 cells assessed as inhibition of cell proliferation after 72 hrs by MTT assay; format: functional, cell-based; details: SW-620, 72 h; summary of the method: as §2
[13] = test system: MIA PaCa-2; test: Cytostatic activity against human MIAPaCa2 cells assessed as inhibition of cell proliferation after 72 hrs by MTT assay; format: functional, cell-based; details: MIA PaCa-2, 72 h; summary of the method: as §2
[14] = test system: WI-38; test: Cytotoxicity against human WI38 cells assessed as inhibition of cell proliferation after 72 hrs by MTT assay; format: cell-based; details: WI-38, 72 h; summary of the method: as §2
[15] = test system: HeLa; test: Induction of cell cycle arrest in human HeLa cells assessed as accumulation at G1 phase at 10 uM after 24 hrs by flow cytometry (reference value: 44.8 +/- 11.2%); format: functional; summary of the method: as §1
[16] = test system: HeLa; test: Induction of cell cycle arrest in human HeLa cells assessed as accumulation at G2/M phase at 10 uM after 24 hrs by flow cytometry (reference value: 10.9 +/- 2.6%); format: functional; summary of the method: as §1
[17] = test system: HeLa; test: Induction of cell cycle arrest in human HeLa cells assessed as accumulation at S phase at 10 uM after 24 hrs by flow cytometry (reference value: 44.4 +/- 8.7%); format: functional; summary of the method: as §1
[18] = test system: HeLa; test: Induction of cell cycle arrest in human HeLa cells assessed as accumulation at subG1 phase at 10 uM after 24 hrs by flow cytometry (reference value: 0.49 +/- 0.2%); format: functional; summary of the method: as §1
[19] = test system: HeLa; test: Induction of cell cycle arrest in human HeLa cells assessed as accumulation at G1 phase at 10 uM after 48 hrs by flow cytometry (reference value: 56.1 +/- 0.1%); format: functional; summary of the method: as §1
[20] = test system: HeLa; test: Induction of cell cycle arrest in human HeLa cells assessed as accumulation at G2/M phase at 10 uM after 48 hrs by flow cytometry (reference value: 3.25 +/- 0.1%); format: functional; summary of the method: as §1
[21] = test system: HeLa; test: Induction of cell cycle arrest in human HeLa cells assessed as accumulation at S phase at 10 uM after 48 hrs by flow cytometry (reference value: 40.6 +/- 0.1%); format: functional; summary of the method: as §1
[22] = test system: HeLa; test: Induction of cell cycle arrest in human HeLa cells assessed as accumulation at subG1 phase at 10 uM after 48 hrs by flow cytometry (reference value: 0.16 +/- 0.01%); format: functional; summary of the method: as §1
[23] = test system: MCF7; test: Induction of cell cycle arrest in human MCF7 cells assessed as accumulation at G1 phase at 5 uM after 24 hrs by flow cytometry (reference value: 50.7 +/- 3.1%); format: functional; summary of the method: as §1
[24] = test system: MCF7; test: Induction of cell cycle arrest in human MCF7 cells assessed as accumulation at G2/M phase at 5 uM after 24 hrs by flow cytometry (reference value: 15.9 +/- 2.7%); format: functional; summary of the method: as §1
[25] = test system: MCF7; test: Induction of cell cycle arrest in human MCF7 cells assessed as accumulation at S phase at 5 uM after 24 hrs by flow cytometry (reference value: 33.4 +/- 0.4%); format: functional; summary of the method: as §1
[26] = test system: MCF7; test: Induction of cell cycle arrest in human MCF7 cells assessed as accumulation at subG1 phase at 5 uM after 24 hrs by flow cytometry (reference value: 0.68 +/- 0.4%); format: functional; summary of the method: as §1
[27] = test system: MCF7; test: Induction of cell cycle arrest in human MCF7 cells assessed as accumulation at G1 phase at 10 uM after 24 hrs by flow cytometry (reference value: 50.7 +/- 3.1%); format: functional; summary of the method: as §1
[28] = test system: MCF7; test: Induction of cell cycle arrest in human MCF7 cells assessed as accumulation at G2/M phase at 10 uM after 24 hrs by flow cytometry (reference value: 15.9 +/- 2.7%); format: functional; summary of the method: as §1
[29] = test system: MCF7; test: Induction of cell cycle arrest in human MCF7 cells assessed as accumulation at S phase at 10 uM after 24 hrs by flow cytometry (reference value: 33.4 +/- 0.4%); format: functional; summary of the method: as §1
[30] = test system: MCF7; test: Induction of cell cycle arrest in human MCF7 cells assessed as accumulation at subG1 phase at 10 uM after 24 hrs by flow cytometry (reference value: 0.68 +/- 0.4%); format: functional; summary of the method: as §1
[31] = test system: MCF7; test: Induction of cell cycle arrest in human MCF7 cells assessed as accumulation at G1 phase at 5 uM after 48 hrs by flow cytometry (reference value: 52.3 +/- 6.1%); format: functional; summary of the method: as §1
[32] = test system: MCF7; test: Induction of cell cycle arrest in human MCF7 cells assessed as accumulation at G2/M phase at 5 uM after 48 hrs by flow cytometry (reference value: 6.82 +/- 0.3%); format: functional; summary of the method: as §1
[33] = test system: MCF7; test: Induction of cell cycle arrest in human MCF7 cells assessed as accumulation at S phase at 5 uM after 48 hrs by flow cytometry (reference value: 40.9 +/- 5.7%); format: functional; summary of the method: as §1
[34] = test system: MCF7; test: Induction of cell cycle arrest in human MCF7 cells assessed as accumulation at subG1 phase at 5 uM after 48 hrs by flow cytometry (reference value: 0.51 +/- 0.01%); format: functional; summary of the method: as §1
[35] = test system: MCF7; test: Induction of cell cycle arrest in human MCF7 cells assessed as accumulation at G1 phase at 10 uM after 48 hrs by flow cytometry (reference value: 52.3 +/- 6.1%); format: functional; summary of the method: as §1
[36] = test system: MCF7; test: Induction of cell cycle arrest in human MCF7 cells assessed as accumulation at G2/M phase at 10 uM after 48 hrs by flow cytometry (reference value: 6.82 +/- 0.3%); format: functional; summary of the method: as §1
[37] = test system: MCF7; test: Induction of cell cycle arrest in human MCF7 cells assessed as accumulation at S phase at 10 uM after 48 hrs by flow cytometry (reference value: 40.9 +/- 5.7%); format: functional; summary of the method: as §1
[38] = test system: MCF7; test: Induction of cell cycle arrest in human MCF7 cells assessed as accumulation at subG1 phase at 10 uM after 48 hrs by flow cytometry (reference value: 0.51 +/- 0.01%); format: functional; summary of the method: as §1

O=C1O/C(=C\Cn2ccc(NC(=O)c3ccccc3)nc2=O)C(OCc2ccccc2)=C1OCc1ccccc1
Activity [1]: 47.1%
Activity [2]: 13.1%
Activity [3]: 39.9%
Activity [4]: 0.04%
Activity [5]: 60.8%
Activity [6]: 2.8%
Activity [7]: 36.5%
Activity [8]: 0.27%
IC50 [9]: 7.2 µM
IC50 [10]: 2.03 µM
IC50 [11]: 1.98 µM
IC50 [12]: > 100 µM
IC50 [13]: 24.2 µM
IC50 [14]: 8.49 µM
Activity [15]: 37.9%
Activity [16]: 8.45%
Activity [17]: 53.7%
Activity [18]: 0.2%
Activity [19]: 52.3%
Activity [20]: 8.3%
Activity [21]: 39.5%
Activity [22]: 0.56%
Activity [23]: 57.9%
Activity [24]: 13.8%
Activity [25]: 28.3%
Activity [26]: 0.42%
Activity [27]: 54.3%
Activity [28]: 6.54%
Activity [29]: 39.2%
Activity [30]: 0.2%
Activity [31]: 50.6%
Activity [32]: 13.9%
Activity [33]: 35.6%
Activity [34]: 0.37%
Activity [35]: 56.6%
Activity [36]: 5.52%
Activity [37]: 38%
Activity [38]: 0.32%

O=C1O/C(=C\Cn2ncc(=O)[nH]c2=O)C(OCc2ccccc2)=C1OCc1ccccc1
IC50 [9]: 45 µM
IC50 [10]: 3.77 µM
IC50 [11]: 41.3 µM
IC50 [12]: 36.5 µM
IC50 [13]: 20.4 µM
IC50 [14]: 24.6 µM

Nc1ccn(CCC2(N)OC(=O)C(OCc3ccccc3)=C2OCc2ccccc2)c(=O)n1 (racemic)
IC50 [9]: > 100 µM
IC50 [10]: 32 µM
IC50 [11]: > 100 µM
IC50 [12]: > 100 µM
IC50 [13]: > 100 µM
IC50 [14]: 88.9 µM

O=C1O/C(=C\Cn2c(=O)[nH]c(=O)[nH]c2=O)C(OCc2ccccc2)=C1OCc1ccccc1
IC50 [9]: > 100 µM
IC50 [10]: 17.8 µM
IC50 [11]: 44.8 µM
IC50 [12]: > 100 µM
IC50 [13]: 37.9 µM

NC1(CCn2ccc(=O)[nH]c2=O)OC(=O)C(OCc2ccccc2)=C1OCc1ccccc1 (racemic)
IC50 [9]: > 100 µM
IC50 [10]: > 100 µM
IC50 [11]: > 100 µM
IC50 [12]: > 100 µM
IC50 [13]: > 100 µM
IC50 [14]: > 100 µM

Cc1cn(CCC2(N)OC(=O)C(OCc3ccccc3)=C2OCc2ccccc2)c(=O)[nH]c1=O (racemic)
IC50 [9]: > 100 µM
IC50 [10]: 80.4 µM
IC50 [11]: > 100 µM
IC50 [12]: > 100 µM
IC50 [13]: > 100 µM
IC50 [14]: > 100 µM

Nc1ncn(C/C=C2\OC(=O)C(O)=C2OCc2ccccc2)c(=O)n1
IC50 [9]: > 100 µM
IC50 [10]: > 100 µM
IC50 [11]: > 100 µM
IC50 [12]: > 100 µM
IC50 [13]: > 100 µM
IC50 [14]: > 100 µM

NC1(CCn2cc(F)c(=O)[nH]c2=O)OC(=O)C(OCc2ccccc2)=C1OCc1ccccc1 (racemic)
IC50 [9]: > 100 µM
IC50 [10]: 20.9 µM
IC50 [11]: 42.8 µM
IC50 [12]: > 100 µM
IC50 [13]: > 100 µM
IC50 [14]: 36.2 µM
